According to ChEMBL document CHEMBL1123669 (J Med Chem, 1987):

Assays:
Rattus norvegicus [1] = species on record: Rattus norvegicus; assay: Inhibition of rat heart cAMP phosphodiesterase
Phosphodiesterase 3 [2] = biological target: T1, Phosphodiesterase 3 (Homo sapiens, UniProt Q14432+Q13370); assay: In vitro inhibition of cyclic AMP phosphodiesterase from human platelets.
Homo sapiens = species on record: Homo sapiens; assay: Inhibition of ADP-induced platelet aggregation; assay type: functional
Outline: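 Human citrated PRP (200g, 15 min, room temperature), aspirin-free donors. Compound in DMF or Me2SO preincubated 5 min with stirred PRP at 37 °C. Aggregation induced by 5 μM ADP, followed turbidimetrically. Repeated at least twice with different donors; IC50 graphical.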

Rattus norvegicus [3] = species on record: Rattus norvegicus; assay: Inhibition of rat heart cAMP phosphodiesterase (weak partial inhibition)
Phosphodiesterase 3 [4] = biological target: T1, Phosphodiesterase 3; assay: Inhibition of human platelet cAMP phosphodiesterase at 10e-4 M

Row | IC25 (Rattus norvegicus [1]) [µM] | IC50 (Phosphodiesterase 3 [2]) [µM] | IC50 (Homo sapiens) [µM] | IC25 (Rattus norvegicus [3]) [µM] | IC50 (Phosphodiesterase 3 [4]) [µM] | SMILES
1 | 0.32 | 0.29 | 62 | – | – | CCCCCCOc1ccc2c(c1)CN1CC(=O)NC1=N2
2 | 0.38 | 0.19 | – | – | – | CN(C(=O)CCCOc1ccc2c(c1)CSC(=O)N2)C1CCCCC1
3 | 0.6 | 0.01 | 0.11 | – | – | CN(C(=O)CCCOc1ccc2c(c1)CN1CC(=O)NC1=N2)C1CCCCC1 [LIXAZINONE]
4 | – | 13 | – | – | – | COc1ccc2c(c1)CSC(=O)N2
5 | – | 1.5 | 4 | – | – | COc1ccc2c(c1)CN1CC(=O)NC1=N2
6 | – | 21 | – | – | – | COc1ccc2nc(O)sc2c1
7 | 0.7 | – | 1.9 | – | – | CN(C(=O)CCCOc1ccc2[nH]c(=O)ccc2c1)C1CCCCC1 [CILOSTAMIDE]
8 | – | – | 2.6 | > 100 | – | O=C1CN2Cc3c(ccc(Cl)c3Cl)N=C2N1 [ANAGRELIDE]
9 | 1.5 | 1.35 | – | – | – | CN(C(=O)CCCOc1ccc2c(c1)CCC(=O)N2)C1CCCCC1
10 | 1 | 1.15 | – | – | – | CN(C(=O)CCCOc1ccc2c(c1)COC(=O)N2)C1CCCCC1
11 | 0.88 | 1.3 | – | – | – | CN(C(=O)CCCOc1ccc2c(c1)CNC(=O)N2)C1CCCCC1
12 | 1.4 | 1.8 | – | – | – | CN(C(=O)CCCOc1ccc2c(c1)SCC(=O)N2)C1CCCCC1
13 | 50 | 3.6 | – | – | – | CN(C(=O)CCCOc1ccc2c(c1)C(=O)NCC(=O)N2)C1CCCCC1
14 | 1.3 | 1.15 | – | – | – | CN(C(=O)CCCOc1ccc2[nH]c(=O)[nH]c(=O)c2c1)C1CCCCC1
15 | 1.3 | 3.4 | – | – | – | CN(C(=O)CCCOc1ccc2c(c1)OCC(=O)N2)C1CCCCC1
16 | – | – | – | – | 35 | COc1ccc2c(c1)CNC(=O)N2
17 | – | 100 | – | – | – | COc1ccc2c(c1)COC(=O)N2
18 | > 30 | 4.4 | – | – | – | CN(C(=O)CCCOc1ccc2[nH]c(=O)oc(=O)c2c1)C1CCCCC1
19 | > 10 | 10 | – | – | – | CN(C(=O)CCCOc1ccc2nc(O)sc2c1)C1CCCCC1
